We go through four compounds from ChEMBL document CHEMBL5329167, “Design, synthesis and evaluation of halogenated phenazine antibacterial prodrugs targeting nitroreductase enzymes for activation” (RSC Med Chem, 2023).

Structures are written as SMILES. ≈ marks a conversion by molar mass, not a printed value. Calls of active or inactive are those of the source. The rule behind the calls is not given here. Where only a bound is given, the exact number is not on record here.

For series [1], the system named is Staphylococcus epidermidis. The experiment in a line: Antibacterial activity against Staphylococcus epidermidis 12228 assessed as bacterial growth inhibition incubated for 16 hrs by CLSI based broth microdilution method. It is filed as functional. In short, it runs like this: (§1)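 CLSI broth microdilution in LB: eleven 2-fold serial dilutions, 0.10–100 µM. DMSO vehicle/negative control diluted from 0.5% v/v. Wells seeded with ~10⁵ cells from log-phase culture (OD₆₀₀ 0.6–0.8), held 16 h at 37 °C. MIC taken as the lowest concentration preventing growth by OD₆₀₀ turbidity. Minimum three independent experiments.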
For orientation: Broth dilution looks for growth in wells or tubes with falling amounts of substance.

Series [2] is described as follows: Hemolytic activity against red blood cells (unknown origin) at 200 uM. Conditions: read-out: Activity. The series is classed as toxicity, cell-based, Erythrocyte.
Series [3] deals with Staphylococcus aureus. The experiment in a line: Antibacterial activity against methicillin-resistant Staphylococcus aureus 1707 assessed as bacterial growth inhibition incubated for 16 hrs by CLSI based broth microdilution method. The series is classed as functional. In short, it runs like this: (§2)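 Broth microdilution per CLSI in LB, eleven two-fold serial dilutions spanning 0.10 to 100 µM. Inoculum ~10⁵ cells/well from fresh log-phase culture (OD₆₀₀ 0.6–0.8). MIC taken as lowest concentration preventing growth after 16 h at 37 °C, read by OD₆₀₀ turbidity. DMSO vehicle control, top 0.5% v/v. At least three independent experiments.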

For series [4], the system named is Staphylococcus aureus. The experiment in a line: Antibacterial activity against methicillin-resistant Staphylococcus aureus clinical isolate 1 assessed as bacterial growth inhibition incubated for 16 hrs by CLSI based broth microdilution method. It is filed as functional.
Series [5] relates to Staphylococcus aureus. Put plainly: Antibacterial activity against methicillin-resistant Staphylococcus aureus 1707 assessed as zone of inhibition at 10 mM incubated for 16 hrs by agar diffusion assay. The series is classed as functional. In short, it runs like this:
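Modified Kirby-Bauer disk diffusion. 100 µL MRSA 1707 inoculum (OD₆₀₀ 0.7, ~10⁸ CFU) spread on LB agar and left 30 min. 10 µL of 10 mM DMSO compound solution then pipetted onto the plate. Incubation 16 h at 37 °C; zone of inhibition area (cm²) measured. Three independent experiments.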
(Agar diffusion results depend on both activity and mobility in agar.)

Series [6] can be described thus: Cytotoxicity against HEK293 cells incubated for 48 hrs by MTT assay. It is filed as toxicity, cell-based. Particulars: human. In short, it runs like this: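 HEK-293 cells (10⁴/well) in DMEM with 10% FBS, penicillin/streptomycin, settled overnight at 37 °C, 5% CO₂. Medium replaced with compound at 0.10–100 µM (2-fold steps); DMSO as negative control. After 48 h at 37 °C, MTT (5 mg/mL stock) added for 3 h. Formazan dissolved in DMSO, OD read at 570 nm. Eight replicates per treatment.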

Another series concerns Enterococcus. Put plainly: Antibacterial activity against vancomycin-resistant Enterococcus 700221 assessed as bacterial growth inhibition incubated for 16 hrs by CLSI based broth microdilution method. The series is classed as functional. The essentials: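 Growth scored by OD₆₀₀ turbidity after 16 h at 37 °C; MIC is the lowest concentration preventing growth. DMSO vehicle control up to 0.5% v/v. Three or more independent experiments.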

The test system of series [7] is Staphylococcus aureus. The experiment in a line: Antibacterial activity against methicillin-resistant Staphylococcus aureus BAA-1707 assessed as bacterial growth inhibition incubated for 16 hrs by CLSI based broth microdilution method. The series is classed as functional. In short, it runs like this: as §2
In series [8] the test system is Staphylococcus aureus. Put plainly: Antibacterial activity against methicillin-resistant Staphylococcus aureus BAA-44 assessed as bacterial growth inhibition incubated for 16 hrs by CLSI based broth microdilution method. It is filed as functional. In short, it runs like this: as §2
Series [9] has as its system Staphylococcus aureus. Put plainly: Antibacterial activity against Staphylococcus aureus clinical isolate 138 assessed as bacterial growth inhibition incubated for 16 hrs by CLSI based broth microdilution method. The series is classed as functional.
In the next series the test system is Enterococcus faecalis. The experiment in a line: Antibacterial activity against Enterococcus faecalis OG1RF assessed as bacterial growth inhibition incubated for 16 hrs by CLSI based broth microdilution method. The series is classed as functional. In short, it runs like this: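 Broth microdilution per CLSI in brain-heart infusion: eleven 2-fold dilutions spanning 0.10–100 µM, with DMSO vehicle/negative control topping at 0.5% v/v. Inoculum ~10⁵ cells/well from log-phase culture (OD₆₀₀ 0.6–0.8). 37 °C, 16 h. MIC is the lowest concentration preventing growth, read as OD₆₀₀ turbidity. At least three independent experiments.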

For series [10], the system named is Staphylococcus aureus. The experiment in a line: Antibacterial activity against methicillin-resistant Staphylococcus aureus clinical isolate 2 assessed as bacterial growth inhibition incubated for 16 hrs by CLSI based broth microdilution method. It is filed as functional.
The test system of series [11] is Staphylococcus epidermidis. The experiment in a line: Antibacterial activity against Staphylococcus epidermidis clinical isolate CL-1 assessed as bacterial growth inhibition incubated for 16 hrs by CLSI based broth microdilution method. It is filed as functional.
Series [12] relates to Staphylococcus aureus. Put plainly: Antibacterial activity against Staphylococcus aureus clinical isolate 156 assessed as bacterial growth inhibition incubated for 16 hrs by CLSI based broth microdilution method. The series is classed as functional.
Series [13] deals with Staphylococcus epidermidis. Put plainly: Antibacterial activity against methicillin-resistant Staphylococcus epidermidis 35984 assessed as bacterial growth inhibition incubated for 16 hrs by CLSI based broth microdilution method. It is filed as functional. In short, it runs like this: as §2
For the next series, the system named is Streptococcus pneumoniae. The experiment in a line: Antibacterial activity against Streptococcus pneumoniae 6303 assessed as bacterial growth inhibition incubated for 16 hrs by CLSI based broth microdilution method. The series is classed as functional. The essentials:
as §1

The nature of series [14]: Metal chelating activity assessed as formation of phenazine-iron complex measured for 1 to 60 mins by UV-vis spectroscopy. Conditions: time 1-60 min. In short, it runs like this:
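Compound from a 10 mM DMSO stock diluted in DMSO in a cuvette, alone or with ammonium iron(II) sulfate hexahydrate (10 mM aqueous stock). Spectra of the compound-only cuvette and the iron-containing cuvette are compared by UV-vis spectrometry to judge phenazine–iron(II) complex formation.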

Series [15] is described as follows: Lipophilicity, LogP of compound in octanol-water mixture incubated for 1 hr by UV-vis spectroscopy. It is filed as physicochemical. The essentials:
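Shake-flask partition: compound in octanol (1% v/v DMSO) mixed with equal volume water, stirred vigorously, left 1 h at room temperature to separate. Octanol-phase concentration measured by UV-Vis at 370 or 380 nm against a serial-dilution standard curve. Water concentration obtained by mass balance; LogP = log10(Coct/Cw). Acetophenone as positive control. Three independent experiments.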

Series [16] has as its system Staphylococcus aureus. Put plainly: Antibacterial activity against Staphylococcus aureus clinical isolate 147 assessed as bacterial growth inhibition incubated for 16 hrs by CLSI based broth microdilution method. The series is classed as functional.
Series [17] has as its system Staphylococcus aureus. Put plainly: Antibacterial activity against Staphylococcus aureus clinical isolate 129 assessed as bacterial growth inhibition incubated for 16 hrs by CLSI based broth microdilution method. The series is classed as functional.

As usually defined, the MIC is the least concentration at which growth counts as inhibited. By CC50 is commonly meant the concentration that lowers cell viability or growth by half. The low end stands for harm at low concentration, the high end for better tolerance by the cells. One may read the logP as a log measure of how a compound divides between an organic and an aqueous phase. In the case of `Cc1cccc2nc3c(OS(=O)(=O)Cc4ccc([N+](=O)[O-])cc4)c(Br)c(Cl)c(Br)c3nc12`, the minimum inhibitory concentration (MIC) came out at 0.59 µM (≈ 0.355 µg/mL) in series [1]; 0.1 µM (≈ 0.0602 µg/mL) in the series on Staphylococcus aureus [3]; 0.3 µM (≈ 0.18 µg/mL) with Staphylococcus aureus [4]; 0.15 µM (≈ 0.0902 µg/mL) in the series on Enterococcus; 0.1 µM (≈ 0.0602 µg/mL) in the series with Staphylococcus aureus [7]; 0.3 µM (≈ 0.18 µg/mL) with Staphylococcus aureus [8]. In addition, the minimum inhibitory concentration (MIC) in the series with Staphylococcus aureus [9] was 0.39 µM (≈ 0.235 µg/mL); in the series on Enterococcus faecalis, 4.69 µM (≈ 2.82 µg/mL); with Staphylococcus aureus [10], 0.3 µM (≈ 0.18 µg/mL); in series [11], 2.35 µM (≈ 1.41 µg/mL); in the series with Staphylococcus aureus [12], 0.59 µM (≈ 0.355 µg/mL); in series [13], 0.15 µM (≈ 0.0902 µg/mL). In addition, the MIC is 0.15 µM (≈ 0.0902 µg/mL) in the series on Streptococcus pneumoniae and 0.59 µM (≈ 0.355 µg/mL) in the series with Staphylococcus aureus [16]. In addition, in series [2], the hemolysis at 200 µM was < 1%. Further, the “diameter of the inhibition zone (DIZ)” value in the series on Staphylococcus aureus [5] is on record as 0.87 cm2. This compound also returned a CC50 at 48 h in series [6] of 34.1 µM. In addition, the outcome in series [14] was Active. Also, in series [15], the logP at 1 h was found to be 3.11.
For the compound `O=[N+]([O-])c1ccc(CS(=O)(=O)Oc2c(Br)cc(Br)c3nc4ccccc4nc23)cc1`, the MIC in [1] stood at 4.69 µM (≈ 2.59 µg/mL); with Staphylococcus aureus [3], 0.78 µM (≈ 0.431 µg/mL); in the series on Staphylococcus aureus [4], 3.13 µM (≈ 1.73 µg/mL); in the series with Enterococcus, 9.38 µM (≈ 5.19 µg/mL); in the series on Staphylococcus aureus [7] it was 0.78 µM (≈ 0.431 µg/mL); in the series on Staphylococcus aureus [8], 1.56 µM (≈ 0.863 µg/mL). For the same compound, the MIC with Staphylococcus aureus [9] is 4.69 µM (≈ 2.59 µg/mL); with Enterococcus faecalis it was 37.5 µM (≈ 20.7 µg/mL); in the series with Staphylococcus aureus [10], 2.35 µM (≈ 1.3 µg/mL); in series [11], 6.25 µM (≈ 3.46 µg/mL); with Staphylococcus aureus [12], 6.25 µM (≈ 3.46 µg/mL); in series [13] it was 4.69 µM (≈ 2.59 µg/mL). Also, the values for the MIC with Streptococcus pneumoniae, in the series with Staphylococcus aureus [16] and in the series on Staphylococcus aureus [17] were 4.69 µM (≈ 2.59 µg/mL), 6.25 µM (≈ 3.46 µg/mL) and 6.25 µM (≈ 3.46 µg/mL), respectively. Also, the hemolysis at 200 µM in series [2] was < 1%. Further, in the series on Staphylococcus aureus [5], the “diameter of the inhibition zone (DIZ)” value is given as 1.13 cm2. Also, it took 51.7 µM to reach half-maximal cytotoxicity in [6] (CC50 at 48 h). Further, the outcome in series [14] was inactive. Moreover, the log partition coefficient (logP) at 1 h in series [15] turned out to be 0.42.
As to `Oc1c(Br)cc(Br)c2nc3ccccc3nc12`, the MIC in [1] worked out at 2.35 µM (≈ 0.832 µg/mL); in the series with Staphylococcus aureus [4] it was 0.78 µM (≈ 0.276 µg/mL); in the series with Enterococcus faecalis, 18.8 µM (≈ 6.66 µg/mL); with Staphylococcus aureus [10], 1.56 µM (≈ 0.552 µg/mL); in the series with Streptococcus pneumoniae, 1.17 µM (≈ 0.414 µg/mL). In addition, the hemolysis at 200 µM in series [2] was < 1%. Besides, the “diameter of the inhibition zone (DIZ)” value in the series on Staphylococcus aureus [5] was determined as 5.08 cm2. For the same compound, the outcome in series [14] was Active. The lipophilicity (logP) at 1 h in series [15] turned out to be 0.25.
With `Cc1cccc2nc3c(O)c(Br)c(Cl)c(Br)c3nc12`, the MIC in [1] is 0.1 µM (≈ 0.0402 µg/mL); in the series on Staphylococcus aureus [3], 0.1 µM (≈ 0.0402 µg/mL); in the series on Staphylococcus aureus [4] it was 0.1 µM (≈ 0.0402 µg/mL); in the series with Enterococcus it was 0.1 µM (≈ 0.0402 µg/mL); in the series on Staphylococcus aureus [7], 0.1 µM (≈ 0.0402 µg/mL); in the series with Staphylococcus aureus [8] it was 0.15 µM (≈ 0.0604 µg/mL). Besides, the minimal inhibitory concentration (MIC) in the series with Staphylococcus aureus [9] worked out at 0.1 µM (≈ 0.0402 µg/mL); with Enterococcus faecalis, 0.39 µM (≈ 0.157 µg/mL); in the series on Staphylococcus aureus [10], 0.15 µM (≈ 0.0604 µg/mL); in [11], 0.39 µM (≈ 0.157 µg/mL); in the series on Staphylococcus aureus [12], 0.1 µM (≈ 0.0402 µg/mL); in [13], 0.1 µM (≈ 0.0402 µg/mL). Besides, the MIC with Streptococcus pneumoniae, in the series with Staphylococcus aureus [16] and in the series with Staphylococcus aureus [17] was 0.1 µM (≈ 0.0402 µg/mL) each time. Further, the hemolysis at 200 µM in [2] was < 1%. Also, the “diameter of the inhibition zone (DIZ)” value with Staphylococcus aureus [5] was 3.85 cm2. The 50% cytotoxic concentration (CC50) at 48 h in series [6] is 18.3 µM. Also, the result in series [14] was inactive. Also, the logP at 1 h in [15] was determined as 0.81.
